Reference: ChEMBL document CHEMBL1914304 (J Med Chem, 2011)

Target: T1, Potassium/sodium hyperpolarization-activated cyclic nucleotide-gated channel 2 (Homo sapiens) (UniProt Q9UL51)
T1 sequence (whole entry): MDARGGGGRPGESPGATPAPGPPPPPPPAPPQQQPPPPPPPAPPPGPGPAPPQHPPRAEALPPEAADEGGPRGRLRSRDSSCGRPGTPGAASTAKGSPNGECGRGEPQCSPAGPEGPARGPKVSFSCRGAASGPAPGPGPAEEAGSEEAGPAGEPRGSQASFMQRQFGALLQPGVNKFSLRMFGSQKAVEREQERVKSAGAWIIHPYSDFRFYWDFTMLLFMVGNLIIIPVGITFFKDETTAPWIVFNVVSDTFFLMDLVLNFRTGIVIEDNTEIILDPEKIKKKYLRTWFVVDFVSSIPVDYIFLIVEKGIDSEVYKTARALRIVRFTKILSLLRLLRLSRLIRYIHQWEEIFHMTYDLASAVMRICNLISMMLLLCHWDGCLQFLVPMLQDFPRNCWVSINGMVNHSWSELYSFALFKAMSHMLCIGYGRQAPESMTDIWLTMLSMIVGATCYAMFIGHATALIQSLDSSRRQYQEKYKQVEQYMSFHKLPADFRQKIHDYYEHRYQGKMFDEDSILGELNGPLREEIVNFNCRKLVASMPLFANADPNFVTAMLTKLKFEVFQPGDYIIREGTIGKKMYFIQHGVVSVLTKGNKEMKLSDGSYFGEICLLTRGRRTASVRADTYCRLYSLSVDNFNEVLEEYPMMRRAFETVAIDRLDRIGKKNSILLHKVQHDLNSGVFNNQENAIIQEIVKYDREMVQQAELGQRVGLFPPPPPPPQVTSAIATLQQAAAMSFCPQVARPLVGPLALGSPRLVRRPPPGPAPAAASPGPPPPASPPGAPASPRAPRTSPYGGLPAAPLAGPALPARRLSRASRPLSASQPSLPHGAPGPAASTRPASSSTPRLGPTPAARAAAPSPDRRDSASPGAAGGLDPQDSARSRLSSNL
Test: Inhibition of HCN2 at 10 uM after 5 mins by patch clamp assay
In short: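 Cardiac ion channel panel run by a contract lab on an automated parallel patch-clamp system at room temperature. Each of 12 cardiac channels was tested with 10 µM compound for 5 min exposure, in two cells per channel (n ≥ 2). Values are reported as mean % inhibition.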

SMILES: CCCNCC(O)COc1ccccc1C(=O)CCc1ccccc1 (racemic) [PROPAFENONE]
- inhibition: 47.8%
